Assay results taken from ChEMBL document CHEMBL1124049, “Synthesis and biological characterization of pyridohomotropanes. Structure-activity relationships of conformationally restricted nicotinoids” (J Med Chem, 1988).

Legend:
Rattus norvegicus [1] = organism: Rattus norvegicus; assay: Effective dose required to produce prostration after injection into rat's fourth ventricle; type: functional
In short: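 Rats given various doses into the fourth ventricle through chronically implanted cannulae, in 1 μL. Prostration of the limbs was scored, from hind-limb prostration with forelimb weakness up to prostration of all four limbs.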

Acetylcholine receptor [2] = molecular target: T1, Acetylcholine receptor (Torpedo californica, UniProt P02710+P02712+P02714+P02718); assay: inhibition of (-)-[3H]nicotine binding to torpedo electroplax membranes
T1 sequence (P02710 whole entry): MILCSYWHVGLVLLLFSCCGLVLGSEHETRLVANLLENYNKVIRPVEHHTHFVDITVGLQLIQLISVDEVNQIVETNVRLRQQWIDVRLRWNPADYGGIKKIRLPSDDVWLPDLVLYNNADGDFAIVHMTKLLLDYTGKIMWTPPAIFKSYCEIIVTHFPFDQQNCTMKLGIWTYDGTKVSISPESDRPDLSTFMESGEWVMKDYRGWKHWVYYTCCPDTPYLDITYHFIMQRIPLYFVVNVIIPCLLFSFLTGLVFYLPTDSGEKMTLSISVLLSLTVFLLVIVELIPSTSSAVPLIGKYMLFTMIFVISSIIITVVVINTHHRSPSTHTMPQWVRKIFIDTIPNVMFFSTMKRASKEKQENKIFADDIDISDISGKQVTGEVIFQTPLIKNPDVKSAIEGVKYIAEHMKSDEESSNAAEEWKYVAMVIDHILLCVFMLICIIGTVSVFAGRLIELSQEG
T1 sequence (P02712 whole entry): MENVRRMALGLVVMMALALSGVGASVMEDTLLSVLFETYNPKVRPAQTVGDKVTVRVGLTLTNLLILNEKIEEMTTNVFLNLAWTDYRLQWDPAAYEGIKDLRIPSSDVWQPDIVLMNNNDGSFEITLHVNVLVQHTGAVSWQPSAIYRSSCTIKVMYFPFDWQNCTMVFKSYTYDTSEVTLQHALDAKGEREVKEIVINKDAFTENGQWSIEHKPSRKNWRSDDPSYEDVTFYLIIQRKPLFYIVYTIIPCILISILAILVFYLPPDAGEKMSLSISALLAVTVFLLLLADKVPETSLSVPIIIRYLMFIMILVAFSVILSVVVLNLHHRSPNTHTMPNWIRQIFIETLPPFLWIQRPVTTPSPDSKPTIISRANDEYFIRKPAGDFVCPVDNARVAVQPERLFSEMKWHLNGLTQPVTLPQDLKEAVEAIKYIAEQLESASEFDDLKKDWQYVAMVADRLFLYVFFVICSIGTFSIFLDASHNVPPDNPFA
T1 sequence (P02718 whole entry): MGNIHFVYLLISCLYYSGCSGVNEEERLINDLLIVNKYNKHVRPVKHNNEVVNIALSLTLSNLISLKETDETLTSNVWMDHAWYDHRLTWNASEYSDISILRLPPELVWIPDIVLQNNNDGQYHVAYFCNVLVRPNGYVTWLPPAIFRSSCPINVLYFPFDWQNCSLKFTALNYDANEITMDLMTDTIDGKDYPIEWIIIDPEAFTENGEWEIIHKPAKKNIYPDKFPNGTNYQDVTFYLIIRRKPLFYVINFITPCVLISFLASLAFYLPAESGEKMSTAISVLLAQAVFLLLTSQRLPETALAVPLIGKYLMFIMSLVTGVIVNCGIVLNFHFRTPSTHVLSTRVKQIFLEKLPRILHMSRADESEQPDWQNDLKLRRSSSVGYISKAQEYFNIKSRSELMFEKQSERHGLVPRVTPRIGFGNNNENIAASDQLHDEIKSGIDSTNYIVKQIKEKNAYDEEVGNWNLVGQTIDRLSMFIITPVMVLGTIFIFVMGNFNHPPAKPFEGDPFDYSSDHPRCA
T1 sequence (P02714 whole entry): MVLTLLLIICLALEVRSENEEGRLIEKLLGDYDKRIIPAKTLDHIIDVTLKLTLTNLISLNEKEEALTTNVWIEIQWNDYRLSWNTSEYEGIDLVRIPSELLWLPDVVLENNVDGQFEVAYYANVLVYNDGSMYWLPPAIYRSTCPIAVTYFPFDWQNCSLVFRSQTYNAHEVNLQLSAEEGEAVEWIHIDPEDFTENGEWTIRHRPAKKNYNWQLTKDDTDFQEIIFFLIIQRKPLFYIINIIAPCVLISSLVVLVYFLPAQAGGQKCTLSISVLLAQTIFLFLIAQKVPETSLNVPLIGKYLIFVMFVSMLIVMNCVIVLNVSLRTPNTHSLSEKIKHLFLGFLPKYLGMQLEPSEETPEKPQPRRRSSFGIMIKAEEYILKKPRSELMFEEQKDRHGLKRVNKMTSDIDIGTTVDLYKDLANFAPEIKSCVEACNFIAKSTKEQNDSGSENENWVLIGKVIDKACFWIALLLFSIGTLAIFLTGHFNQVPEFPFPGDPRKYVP
In short: (§1)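 Membranes from whole rat brain or Torpedo electric organ, homogenized in 30 volumes 0.05 M NaH2PO4 pH 7.0 and spun at 50000g for 30 min. Each tube held 2 mg brain protein or 1 mg electric organ protein, 1 × 10⁻⁹ M radioligand (final), and varied agent concentrations in 0.05 M NaPO4 pH 7.0.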

Acetylcholine receptor [3] = molecular target: T1, Acetylcholine receptor; assay: Inhibition of [3H]MCC binding to torpedo electroplax membranes; in short: as §1
[4] = molecular target: Neuronal acetylcholine receptor; assay: Inhibition of (-)-[3H]nicotine binding to rat brain membranes; type: cell membranes, Membrane; in short: as §1
Rattus norvegicus [5] = organism: Rattus norvegicus; assay: Potency for prostration assay, relative to PHT; type: functional
[6] = molecular target: Neuronal acetylcholine receptor; assay: Inhibition of [3H]MCC binding to rat brain membranes; type: cell membranes, Membrane; in short: as §1

| SMILES | ED50 (Rattus norvegicus [1]) [nmol] | IC50 (Acetylcholine receptor [2]) [nM] | IC50 (Acetylcholine receptor [3]) [nM] | IC50 [4] [nM] | Relative potency (Rattus norvegicus [5]) | IC50 [6] [nM] |
| --- | --- | --- | --- | --- | --- | --- |
| Cc1nccc2c1C1CCC(CC2)N1 (centres undefined) | 500 | 300 | 300 | 900 | 0.02 | 700 |
| c1cc2c(cn1)C1CCC(CC2)N1 (centres undefined) | 10 | 1 | 0.1 | 5 | 1 | 10 |
| CN1C2CCc3ccncc3C1CC2 (centres undefined) | 500 | 800 | 2000 | 1000 | 0.02 | 3000 |
| CN1CCC[C@H]1c1cccnc1 [NICOTINE] | 10 | 4 | 1 |  |  |  |
| c1cncc([C@@H]2CCCN2)c1 [NORNICOTINE] | 75 | 100 | 300 |  |  |  |
